Measurements as given in ChEMBL document CHEMBL4017537, “Discovery of a Potent and Specific M. tuberculosis Leucyl-tRNA Synthetase Inhibitor: (S)-3-(Aminomethyl)-4-chloro-7-(2-hydroxyethoxy)benzo[c][1,2]oxaborol-1(3H)-ol (GSK656)” (J Med Chem, 2017).

What was measured:
[1] = system: Mycobacterium tuberculosis; assay: Antimicrobial activity against Mycobacterium tuberculosis H37Rv infected in C57BL/6J mouse assessed as bacterial load in lungs at 0.3 mg/kg qd administered for 8 consecutive weeks starting from 6 weeks post infection measured 24 hrs post last dose (reference value: 6.4 +/- 0.3 log10CFU); type: functional
Method in brief: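 C57BL/6J mice infected intratracheally with ~10² CFU M. tuberculosis H37Rv. Dosed QD, 7 days/week, for 8 weeks starting 6 weeks post-infection; killed ≥24 h after last dose. Lung homogenates plated on 7H11/10% OADC for 21 days at 37 °C. n = 3 per dose group, 7 for controls; mean (SD); ANOVA with Dunnett's test versus 14-week untreated.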

[2] = Toxicity in mouse administered qd; details: in vivo
[3] = Oral bioavailability in C57BL/6 mouse at 30 mg/kg administered as single dose via gavage measured up to 24 hrs by LC-MS/MS analysis; type: ADME, organism-based; details: in vivo
[4] = AUC (0 to infinity) in CD-1 mouse at 30 mg/kg, iv after 24 hrs by LC-MS/MS analysis; type: ADME, organism-based; design: dose 30 mg/kg, route intravenous, time infinity; details: in vivo
[5] = AUC (0 to 24 hrs) in C57BL/6 mouse at 26.1 mg/kg administered as single dose via oral gavage by LC-MS/MS analysis; type: ADME, organism-based; design: dose 26.1 mg/kg, time < 24 hr, route oral; details: in vivo
Mus musculus = assay: Toxicity in mouse at 150 mg/kg; type: organism-based; details: in vivo
Method in brief: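 Maximum single tolerated dose study: healthy mice each got one dose, and tolerability was judged across escalating dose levels.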

[6] = Tmax in CD-1 mouse at 30 mg/kg administered via oral gavage after 24 hrs by LC-MS/MS analysis; type: ADME, organism-based; details: in vivo

SMILES: Cl.NC[C@H]1OB(O)c2c(OCCO)ccc(Cl)c21
- Activity [1]: 6 log10CFU
- MTD [2]: 100 mg/kg
- bioavailability [3]: 100%

SMILES: CCOc1ccc(Br)c2c1B(O)O[C@@H]2CN
- AUC(0-inf) [4]: 43400 ng·h/mL
- AUC(0-t) at 24 h [5]: 77900 ng·h/mL
- Activity (Mus musculus): Toxic
- Tmax [6]: 30 min
